Results of several laboratories.
Each line is one published result; the experiments were not run side by side.
SIGMAR1: Sigma non-opioid intracellular receptor 1 (SIGMAR1, Cavia porcellus, UniProt Q60492)
PTGS2: Prostaglandin G/H synthase 2 (PTGS2, Homo sapiens, UniProt P35354)
CHRM3: Muscarinic acetylcholine receptor M3 (CHRM3, Homo sapiens, UniProt P20309)
Rock2: Rho-associated protein kinase 2 (Rock2, Rattus norvegicus, UniProt Q62868)

CC(CN(C)C)C(Oc1cccc2ccccc12)c1cccs1 (centres unmarked)  inhibition (Sigma intracellular receptor 2 (TMEM97, Homo sapiens, UniProt Q5BJF2); ligand displacement, radioligand; 10 µM): -4.5%
COc1cc2c(cc1OC)CN(C(C)CCc1ccc(O)cc1)CC2 (centres unmarked)  inhibition (SIGMAR1; ligand displacement, radioligand; 0.1 µM): 34%
C=C[C@@]1(C)C=C2CC[C@@H]3[C@](C)(CCC[C@@]3(C)C(=O)O)[C@H]2CC1  inhibition (PTGS2; enzyme activity, inhibitor; 0.98 µg/mL): 15.2%
O=C(c1ccc(Cl)cc1)N(Cc1ccccc1)C1CCCCC1  inhibition (CHRM3; cell-free assay; 10 µM): -7.8%
CNC(=O)[C@@]12C[C@@H]1[C@@H](n1cnc3c(NC)nc(C#Cc4ccc(Cl)s4)nc31)[C@H](O)[C@@H]2O  inhibition (SIGMAR1; ligand displacement, radioligand; 10 µM): 60 to 70%
COc1ccc(-c2cc(=O)c3c(O)cc(O[C@@H]4O[C@H](CO)[C@@H](O)[C@H](O)[C@H]4O)cc3o2)cc1O  inhibition (PTGS2; enzyme activity, inhibitor; 0.24 µg/mL): 39.7%
Oc1ccc2ccccc2n1  inhibition (Serum paraoxonase/arylesterase 1 (PON1, Homo sapiens, UniProt P27169); enzyme activity, inhibitor; 20 µM): 84%
CCN1CCN(Cc2ccc(NC(=O)c3ccc(C)c(Oc4ccnc5[nH]ccc45)c3)cc2C(F)(F)F)CC1  inhibition (Inositol-tetrakisphosphate 1-kinase (Homo sapiens, UniProt Q13572); target engagement in cells, inhibitor, chemoproteomics; Huh-7; 10 µM): -35.5%
O=C1N=C(N2CCCCN2)S/C1=C\c1ccc(F)cc1O  inhibition (5-hydroxytryptamine receptor 1B (Htr1b, Rattus norvegicus, UniProt P28564); ligand displacement, radioligand; 10 µM): < 10%
CN(C)C1CCN(CC#Cc2nn(C3CCCC3)c3nc(NCc4ccccc4)ncc23)C1 (centres unmarked)  inhibition (Dual specificity tyrosine-phosphorylation-regulated kinase 1A (DYRK1A, Homo sapiens, UniProt Q13627); enzyme activity, inhibitor, FRET; 0.1 µM): 4%
Nc1ncnc2c1ncn2[C@@H]1O[C@H](CSCCNC(=O)NCc2ccccc2)[C@@H](O)[C@H]1O  inhibition (Protein arginine N-methyltransferase 7 (PRMT7, Homo sapiens, UniProt Q9NVM4); enzyme activity, inhibitor, radiometric; 10 µM): > 75%
COC(=O)c1ccc(O)cc1  inhibition (PTGS2; enzyme activity, inhibitor; 15.63 µg/mL): 53.2%
Cc1ccc(Nc2nccc(N(C)c3ccc4c(C)n(C)nc4c3)n2)cc1S(N)(=O)=O  inhibition (Rock2; enzyme activity, inhibitor; 0.3 µM): 11%
O=C(O)c1ccc(O)cc1  inhibition (PTGS2; enzyme activity, inhibitor; 0.98 µg/mL): 32.2%
COc1cc(NC(C)=O)c(Cl)cc1C(=O)Nc1nccs1  inhibition (CHRM3; cell-free assay; 10 µM): -22.1%
COc1cc(-c2cc(=O)c3c(O)cc(O)cc3o2)ccc1O  inhibition (PTGS2; enzyme activity, inhibitor; 7.81 µg/mL): 58.6%
CNC(=O)c1cc(Oc2ccc(NC(=O)Nc3ccc(Cl)c(C(F)(F)F)c3)cc2)ccn1  inhibition (Rock2; enzyme activity, inhibitor; 10 µM): 44%
